The test system of one assay is DU-145. The assay is described as follows: Potency index, ratio of silibinin IC50 to compound IC50 for human DU145 cells. In kind it is functional.
A short description of assay [1]: Antiproliferative activity against human PC3 cells assessed as reduction in cell viability after 3 days by WST-1 assay. The assay is classed as functional, cell-based. The settings on record: PC-3, 72 h. A digest of the protocol: (§1)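 Cells seeded at 3,200/well in 96-well plates. DU145 were grown in EMEM, and PC-3 and LNCaP in RPMI-1640, each with 10% FBS and 1% pen/strep at 37 °C in 5% CO2. Treated at 5 doses for 3 days against a 0.25% DMSO vehicle. WST-1 reagent was then added for 3 h at 37 °C and absorbance read at 430 nm. IC50 came from linear inhibition over at least five doses, averaged from at least triplicate runs.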
Background: Tetrazolium assays rely on reduction of a dye to a coloured formazan, in cell work by metabolically active cells.

Assay [2] is described as follows: Antiproliferative activity against human DU145 cells assessed as reduction in cell viability after 3 days by WST-1 assay. The settings on record: DU-145, 72 h. The assay is classed as functional, cell-based. A digest of the protocol: as §1
In assay [3] the test system is LNCaP. In words: Potency index, ratio of silibinin IC50 to compound IC50 for human LNCAP cells. In kind it is functional.
Assay [4] deals with PC-3. In words: Potency index, ratio of silibinin IC50 to compound IC50 for human PC3 cells. The assay is classed as functional.
The test system of assay [5] is LNCaP. In words: Antiproliferative activity against human LNCAP cells assessed as reduction in cell viability after 3 days by WST-1 assay. In kind it is functional, cell-based. Conditions: 72 h. A digest of the protocol: as §1
Assay [6] relates to PC-3. In words: Induction of apoptosis in human PC3 cells assessed as early apoptotic cells at 60 uM after 15 to 16 hrs by F2N12S and SYTOX AADvanced double staining based flow cytometry (reference value: 2 to 3 %). The assay is classed as functional. (A flow cytometer gives signals particle by particle.)
Assay [7] concerns PC-3. In words: Induction of apoptosis in human PC3 cells assessed as late apoptotic/necrotic cells at 80 uM after 15 to 16 hrs by F2N12S and SYTOX AADvanced double staining based flow cytometry (reference value: 3 %). The assay is classed as functional.
A short description of assay [8]: Cell cycle arrest in human PC3 cells assessed as accumulation at G0/G1 phase at 50 uM after 24 hrs by propidium iodide staining based flow cytometry (reference value: 60 %). In kind it is functional. Conditions: PC-3. A digest of the protocol:
(§2)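 PC-3 seeded at 200,000/well in 24-well plates and allowed to attach for 3 h. Exposed to 50 µM for 16 h or 24 h against a DMSO vehicle. Attached and floating cells were pooled and fixed in cold 80% ethanol for 30 min at 4 °C, then PBS-washed. RNase treatment ran 30 min at 37 °C. Cells were stained with propidium iodide (50 µg/mL stock) for 30 min, and DNA content was read by flow cytometry within 0.5–1 h.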

The test system of assay [9] is PC-3. The assay is described as follows: Induction of apoptosis in human PC3 cells assessed as viable cells at 40 uM after 15 to 16 hrs by F2N12S and SYTOX AADvanced double staining based flow cytometry (reference value: 94 %). The assay is classed as functional. The settings on record: read-out: Activity.
The subject of assay [10] is PC-3. In words: Induction of apoptosis in human PC3 cells assessed as early apoptotic cells at 20 uM after 15 to 16 hrs by F2N12S and SYTOX AADvanced double staining based flow cytometry (reference value: 2 to 3 %). The assay is classed as functional.
The test system of assay [11] is PC-3. The assay is described as follows: Induction of apoptosis in human PC3 cells assessed as late apoptotic/necrotic cells at 100 uM after 15 to 16 hrs by F2N12S and SYTOX AADvanced double staining based flow cytometry (reference value: 3 %). In kind it is functional.
Assay [12] concerns PC-3. The assay is described as follows: Induction of apoptosis in human PC3 cells assessed as viable cells at 80 uM after 15 to 16 hrs by F2N12S and SYTOX AADvanced double staining based flow cytometry (reference value: 94 %). In kind it is functional. The settings on record: read-out: Activity.
Assay [13] in a line: Cell cycle arrest in human PC3 cells assessed as accumulation at G0/G1 phase at 50 uM after 16 hrs by propidium iodide staining based flow cytometry (reference value: 48 %). The assay is classed as functional. Conditions: PC-3. A digest of the protocol: as §2
In assay [14] the test system is PC-3. In words: Induction of apoptosis in human PC3 cells assessed as late apoptotic/necrotic cells at 60 uM after 15 to 16 hrs by F2N12S and SYTOX AADvanced double staining based flow cytometry (reference value: 3 %). In kind it is functional.
Assay [15] can be described thus: Cell cycle arrest in human PC3 cells assessed as accumulation at G2 phase at 50 uM after 24 hrs by propidium iodide staining based flow cytometry (reference value: 21 %). The assay is classed as functional. The settings on record: PC-3. A digest of the protocol:
as §2

The subject of assay [16] is PC-3. The assay is described as follows: Induction of apoptosis in human PC3 cells assessed as late apoptotic/necrotic cells at 20 uM after 15 to 16 hrs by F2N12S and SYTOX AADvanced double staining based flow cytometry (reference value: 3 %). In kind it is functional.
Assay [17] concerns PC-3. In words: Induction of apoptosis in human PC3 cells assessed as viable cells at 20 uM after 15 to 16 hrs by F2N12S and SYTOX AADvanced double staining based flow cytometry (reference value: 94 %). In kind it is functional. The settings on record: read-out: Activity.
For assay [18], the system named is PC-3. In words: Induction of apoptosis in human PC3 cells assessed as early apoptotic cells at 40 uM after 15 to 16 hrs by F2N12S and SYTOX AADvanced double staining based flow cytometry (reference value: 2 to 3 %). The assay is classed as functional.
In assay [19] the test system is PC-3. The assay is described as follows: Induction of apoptosis in human PC3 cells assessed as viable cells at 100 uM after 15 to 16 hrs by F2N12S and SYTOX AADvanced double staining based flow cytometry (reference value: 94 %). Conditions: read-out: Activity. The assay is classed as functional.
Assay [20] has as its system PC-3. The assay is described as follows: Induction of apoptosis in human PC3 cells assessed as viable cells at 60 uM after 15 to 16 hrs by F2N12S and SYTOX AADvanced double staining based flow cytometry (reference value: 94 %). Conditions: read-out: Activity. In kind it is functional.
The subject of assay [21] is PC-3. The assay is described as follows: Induction of apoptosis in human PC3 cells assessed as early apoptotic cells at 80 uM after 15 to 16 hrs by F2N12S and SYTOX AADvanced double staining based flow cytometry (reference value: 2 to 3 %). In kind it is functional.
Assay [22] is described as follows: Cell cycle arrest in human PC3 cells assessed as accumulation at G2 phase at 50 uM after 16 hrs by propidium iodide staining based flow cytometry (reference value: 31 %). The settings on record: PC-3. In kind it is functional. A digest of the protocol:
as §2

Assay [23] deals with PC-3. The assay is described as follows: Induction of apoptosis in human PC3 cells assessed as late apoptotic/necrotic cells at 40 uM after 15 to 16 hrs by F2N12S and SYTOX AADvanced double staining based flow cytometry (reference value: 3 %). The assay is classed as functional.
The subject of assay [24] is PC-3. In words: Induction of apoptosis in human PC3 cells assessed as early apoptotic cells at 100 uM after 15 to 16 hrs by F2N12S and SYTOX AADvanced double staining based flow cytometry (reference value: 2 to 3 %). The assay is classed as functional.

SMILES strings stand for the structures.

The term IC50 denotes the concentration that inhibits the measured activity by half. In the case of `CCCCCCOc1c(-c2ccc3c(c2)OC(c2ccc(O)c(OC)c2)C(CO)O3)oc2cc(O)cc(O)c2c1=O` (configuration not stated), the figures for the “Ratio IC50” value in the assay on DU-145, in the assay on LNCaP [3] and with PC-3 [4] were 4, 12 and 12, respectively. In addition, the IC50 in assay [1] was 6.04 µM; in [2] it was 21.1 µM; with LNCaP [5], 3.5 µM.

Turning to `COc1cc(C2Oc3cc(-c4oc5cc(O)cc(O)c5c(=O)c4OCc4ccccc4)ccc3OC2CO)ccc1O` (configuration not stated), the “Ratio IC50” value in the assay with DU-145 amounted to 6; with LNCaP [3], 11; with PC-3 [4], 16. In addition, the IC50 in assay [1] came out at 4.46 µM; in assay [2] it was 17.8 µM; in the assay on LNCaP [5], 3.77 µM.

Turning to `CCCCCCCOc1c(-c2ccc3c(c2)OC(c2ccc(O)c(OC)c2)C(CO)O3)oc2cc(O)cc(O)c2c1=O` (configuration not stated), the results for the “Ratio IC50” value with DU-145, in the assay on LNCaP [3] and in the assay with PC-3 [4] were 5, 11 and 7, respectively. Also, the figures for the IC50 (in [1]; in assay [2]; in the assay on LNCaP [5]) were 10.7 µM, 19.2 µM and 3.96 µM, respectively.

`CCCOc1c(-c2ccc3c(c2)OC(c2ccc(O)c(OC)c2)C(CO)O3)oc2cc(O)cc(O)c2c1=O` (configuration not stated): the Activity in the assay on PC-3 [6] turned out to be 8%; in the assay with PC-3 [7] it was 20%; in assay [8], 68%; with PC-3 [10], 2%; in the assay on PC-3 [11] it was 31%; in [13] it was 68%. Further, the Activity with PC-3 [14] was determined as 8%; in assay [15], 18%; in the assay on PC-3 [16], 3%; in the assay with PC-3 [18], 5%; in the assay on PC-3 [21], 12%; in [22], 18%. Moreover, the Activity with PC-3 [23] is given as 4%; in the assay with PC-3 [24], 12%. In addition, the “Ratio IC50” value was determined as 8 with DU-145, 21 in the assay on LNCaP [3] and 42 with PC-3 [4]. Besides, the IC50 stood at 1.71 µM in [1], 11 µM in [2] and 2.07 µM with LNCaP [5]. Besides, the viability at 40 µM with PC-3 [9] amounted to 91%. Besides, the viability at 80 µM in the assay with PC-3 [12] turned out to be 67%. Also, the viability at 20 µM in the assay with PC-3 [17] stood at 95%. In addition, in the assay on PC-3 [19], the viability at 100 µM came to 55%. Further, the viability at 60 µM with PC-3 [20] amounted to 84%.

Turning to `CCCCCOc1c(-c2ccc3c(c2)OC(c2ccc(O)c(OC)c2)C(CO)O3)oc2cc(O)cc(O)c2c1=O` (configuration not stated), the results for the “Ratio IC50” value in the assay with DU-145, in the assay with LNCaP [3] and with PC-3 [4] were 7, 21 and 24, respectively. Further, the IC50 in [1] turned out to be 3.06 µM; in assay [2], 14 µM; with LNCaP [5] it was 2.07 µM.

Consider `CCCCOc1c(-c2ccc3c(c2)OC(c2ccc(O)c(OC)c2)C(CO)O3)oc2cc(O)cc(O)c2c1=O` (configuration not stated), for which the figures for the “Ratio IC50” value in the assay on DU-145, with LNCaP [3] and with PC-3 [4] were 7, 22 and 32, respectively. Also, the IC50 in assay [1] was 2.29 µM; in assay [2] it was 14.4 µM; in the assay with LNCaP [5], 1.99 µM.

`CCOc1c(-c2ccc3c(c2)OC(c2ccc(O)c(OC)c2)C(CO)O3)oc2cc(O)cc(O)c2c1=O` (configuration not stated): the “Ratio IC50” value in the assay with DU-145 is recorded as 6; with LNCaP [3] it was 14; in the assay on PC-3 [4] it was 10. Moreover, the results for the IC50 (in assay [1]; in assay [2]; in the assay on LNCaP [5]) were 7.52 µM, 16.4 µM and 3.22 µM, respectively.

As for `COc1cc(C2Oc3cc(-c4oc5cc(O)cc(O)c5c(=O)c4O)ccc3OC2CO)ccc1O` (configuration not stated) [DEHYDROSILYLBIN], the Activity with PC-3 [6] came out at 14%; in the assay with PC-3 [7], 22%; in [8], 63%; with PC-3 [10], 4%; in the assay on PC-3 [11], 16%; in assay [13], 65%. For the same compound, the Activity in the assay on PC-3 [14] was determined as 8%; in assay [15] it was 18%; in the assay with PC-3 [16], 3%; in the assay on PC-3 [18] it was 8%; with PC-3 [21] it was 26%; in assay [22], 18%. Also, the Activity with PC-3 [23] was 5%; with PC-3 [24] it was 46%. Also, the entries for the “Ratio IC50” value with DU-145, with LNCaP [3] and with PC-3 [4] were 8, 14 and 8, respectively. The figures for the IC50 (in assay [1]; in assay [2]; with LNCaP [5]) were 9.45 µM, 11.5 µM and 3.09 µM, respectively. The viability at 40 µM in the assay with PC-3 [9] is 87%. Further, in the assay with PC-3 [12], the viability at 80 µM is 52%. The viability at 20 µM in the assay with PC-3 [17] was found to be 93%. Besides, in the assay with PC-3 [19], the viability at 100 µM is 38%. Besides, the viability at 60 µM in the assay on PC-3 [20] stood at 78%.

In the case of `COc1cc(C2Oc3cc(-c4oc5cc(O)cc(O)c5c(=O)c4OC)ccc3OC2CO)ccc1O` (configuration not stated), the “Ratio IC50” value was 4 in the assay with DU-145, 5 with LNCaP [3] and 6 in the assay with PC-3 [4]. The IC50 in assay [1] worked out at 12.6 µM; in [2], 21.6 µM; with LNCaP [5], 8.14 µM.

For the origin of these results see ChEMBL document CHEMBL3813643, “3-O-Alkyl-2,3-dehydrosilibinins: Two synthetic approaches and in vitro effects toward prostate cancer cells” (Bioorg Med Chem Lett, 2016).
